Tests used:
[1] = biological target: T1, Estrogen receptor (Mus musculus) (UniProt O08537+P19785); experiment: (§1) Uterotrophic effect in mice at 100 ug dose; type: functional, tissue-based; conditions: Uterus
Procedure, shortened: (§2)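 Immature female NMRI mice, 20 days old, 10 per group, given daily sc injections of 0.1 mL olive oil solution for 3 days. Uteri removed 24 h after the last dose, fixed in Bouin's solution, washed, dried and weighed. Antiestrogenic testing measured inhibition of estrone-stimulated uterine growth.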

[2] = biological target: T1, Estrogen receptor (Mus musculus); experiment: (§3) Uterotrophic effect in mice at 0 ug dose; type: functional, tissue-based; set-up: unit not given here; conditions: Uterus; procedure, shortened: as §2
[3] = biological target: T1, Estrogen receptor (Mus musculus); experiment: Uterotrophic effect in mice at 1 ug dose; type: functional, tissue-based; set-up: unit not given here; conditions: Uterus; procedure, shortened: as §2
[4] = biological target: T1, Estrogen receptor (Mus musculus); experiment: Uterotrophic effect in mice at 10 ug dose; type: functional, tissue-based; set-up: unit not given here; conditions: Uterus; procedure, shortened: as §2
[5] = biological target: T1, Estrogen receptor (Mus musculus); experiment: as §3; type: functional, tissue-based; set-up: unit not given here; conditions: Uterus; procedure, shortened: as §2; remark: listed apart in the source
[6] = biological target: T1, Estrogen receptor (Mus musculus); experiment: Uterotrophic effect in mice at 0.1 ug dose; type: functional, tissue-based; set-up: unit not given here; conditions: Uterus; procedure, shortened: as §2
[7] = biological target: T1, Estrogen receptor (Mus musculus); experiment: Uterotrophic effect in mice at 1000 ug dose; type: functional, tissue-based; conditions: Uterus; procedure, shortened: as §2
[8] = biological target: T1, Estrogen receptor (Mus musculus); experiment: as §1; type: functional, tissue-based; set-up: unit not given here; conditions: Uterus; procedure, shortened: as §2
[9] = biological target: T1, Estrogen receptor (Mus musculus); experiment: Uterotrophic effect in mice at 25 ug dose; type: functional, tissue-based; set-up: unit not given here; conditions: Uterus; procedure, shortened: as §2
[10] = biological target: T1, Estrogen receptor (Mus musculus); experiment: Uterotrophic effect in mice at 500 ug dose; type: functional, tissue-based; set-up: unit not given here; conditions: Uterus; procedure, shortened: as §2
[11] = biological target: T1, Estrogen receptor (Mus musculus); experiment: Uterotrophic effect in mice at 5 ug dose; type: functional, tissue-based; conditions: Uterus; procedure, shortened: as §2
[12] = biological target: T1, Estrogen receptor (Mus musculus); experiment: Uterotrophic effect in BD2F mice bearing transplantable hormone dependent MXT at 13.84 mg dose; type: functional, tissue-based
Procedure, shortened: (§4)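 MXT-bearing female BD2F1 mice (10 per group) dosed sc in olive oil three times weekly for 6 weeks from the day after tumor transplantation. Uteri excised at sacrifice and dry weight determined; values given as mean ± SD.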

[13] = biological target: T1, Estrogen receptor (Mus musculus); experiment: Anti-uterotrophic effect in mice at 25 ug dose; type: functional
Procedure, shortened: (§5)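 Immature female NMRI mice, 20 days old (14.5 ± 1.2 g), randomized into groups of 10. Each received a daily sc injection of compound in 0.1 mL olive oil for 3 days, given together with estrone. Uteri were taken 24 h after the last injection, fixed in Bouin's solution, washed, dried and weighed. The read-out was inhibition of estrone-stimulated uterine growth.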

[14] = biological target: T1, Estrogen receptor (Mus musculus); experiment: Anti-uterotrophic effect in mice at 5 ug dose; type: functional; procedure, shortened: as §5
Mus musculus [15] = species on record: Mus musculus; experiment: Relative average tumor wet weight in treated compared to untreated mice at 13.84 mg dose; type: functional
Procedure, shortened: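 MXT mammary tumor pieces of 1-2 mm³ from syngeneic donors were implanted sc by trocar into female BD2F₁ mice aged 8-10 weeks (20.0 ± 1.7 g), groups of 10. From the next day, compound in olive oil was given sc three times weekly for 6 weeks. Tumor wet weight was measured at the end and expressed as % T/C.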

[16] = biological target: T1, Estrogen receptor (Mus musculus); experiment: Uterotrophic effect in BD2F mice bearing transplantable hormone dependent MXT at 2.77 mg dose; type: functional, tissue-based; procedure, shortened: as §4
Mus musculus [17] = species on record: Mus musculus; experiment: Relative average tumor wet weight in treated compared to untreated mice at 2.77 mg dose; type: functional
Procedure, shortened: (§6)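 Syngeneic female BD2F1 mice (8–10 weeks) received sc trocar implants of 1–2-mm³ MXT tumor pieces, 10 per group. Treatment began the next day: sc doses in olive oil (solution or suspension), three times weekly for 6 weeks. Tamoxifen-treated control group included. Tumor wet weight measured at sacrifice; expressed as % T/C versus untreated controls.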

[18] = biological target: T1, Estrogen receptor (Mus musculus)
[19] = biological target: T1, Estrogen receptor (Mus musculus); remark: listed apart in the source
[20] = biological target: T1, Estrogen receptor (Mus musculus); remark: listed apart in the source
[21] = biological target: T1, Estrogen receptor (Mus musculus); remark: listed apart in the source
[22] = biological target: T1, Estrogen receptor (Mus musculus); remark: listed apart in the source
[23] = biological target: T1, Estrogen receptor (Mus musculus); conditions: Uterus
[24] = biological target: T1, Estrogen receptor (Mus musculus); conditions: Uterus; remark: listed apart in the source
[25] = biological target: T1, Estrogen receptor (Mus musculus); conditions: Uterus; remark: listed apart in the source
[26] = biological target: T1, Estrogen receptor (Mus musculus); conditions: Uterus; remark: listed apart in the source
[27] = biological target: T1, Estrogen receptor (Mus musculus); conditions: Uterus; remark: listed apart in the source
[28] = biological target: T1, Estrogen receptor (Mus musculus); conditions: Uterus; remark: listed apart in the source
[29] = biological target: T1, Estrogen receptor (Mus musculus); conditions: Uterus; remark: listed apart in the source
[30] = biological target: T1, Estrogen receptor (Mus musculus); conditions: Uterus; remark: listed apart in the source
[31] = biological target: T1, Estrogen receptor (Mus musculus); experiment: as §1; type: functional, tissue-based; set-up: unit not given here; conditions: Uterus; procedure, shortened: as §2; remark: listed apart in the source
[32] = biological target: T1, Estrogen receptor (Mus musculus); experiment: Uterotrophic effect in BD2F mice bearing transplantable hormone dependent MXT at 20 mg dose; type: functional, tissue-based; conditions: Uterus; procedure, shortened: as §4
[33] = biological target: T1, Estrogen receptor (Mus musculus); experiment: Uterotrophic effect in BD2F mice bearing transplantable hormone dependent MXT at 4 mg dose; type: functional, tissue-based; conditions: Uterus; procedure, shortened: as §4
Mus musculus [34] = species on record: Mus musculus; experiment: Relative average tumor wet weight in treated compared to untreated mice at 20 mg dose; type: functional; procedure, shortened: as §6
Mus musculus [35] = species on record: Mus musculus; experiment: Relative average tumor wet weight in treated compared to untreated mice at 4 mg dose; type: functional; procedure, shortened: as §6

T1 sequence (O08537 whole entry, looked up): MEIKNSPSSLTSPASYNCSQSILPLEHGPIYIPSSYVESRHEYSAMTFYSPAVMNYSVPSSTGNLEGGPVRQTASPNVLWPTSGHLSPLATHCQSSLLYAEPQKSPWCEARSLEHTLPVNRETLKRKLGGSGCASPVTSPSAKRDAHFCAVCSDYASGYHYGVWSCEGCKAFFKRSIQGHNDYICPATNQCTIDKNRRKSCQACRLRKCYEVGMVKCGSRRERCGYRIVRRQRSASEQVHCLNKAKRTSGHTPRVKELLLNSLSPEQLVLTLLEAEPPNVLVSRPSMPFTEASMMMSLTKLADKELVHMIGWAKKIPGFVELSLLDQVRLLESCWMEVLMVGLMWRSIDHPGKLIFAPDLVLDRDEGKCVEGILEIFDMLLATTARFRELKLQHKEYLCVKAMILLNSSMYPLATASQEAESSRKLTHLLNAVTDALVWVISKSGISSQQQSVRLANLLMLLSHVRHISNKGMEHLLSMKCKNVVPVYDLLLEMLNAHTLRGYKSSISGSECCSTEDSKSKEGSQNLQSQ
T1 sequence (P19785 whole entry, looked up): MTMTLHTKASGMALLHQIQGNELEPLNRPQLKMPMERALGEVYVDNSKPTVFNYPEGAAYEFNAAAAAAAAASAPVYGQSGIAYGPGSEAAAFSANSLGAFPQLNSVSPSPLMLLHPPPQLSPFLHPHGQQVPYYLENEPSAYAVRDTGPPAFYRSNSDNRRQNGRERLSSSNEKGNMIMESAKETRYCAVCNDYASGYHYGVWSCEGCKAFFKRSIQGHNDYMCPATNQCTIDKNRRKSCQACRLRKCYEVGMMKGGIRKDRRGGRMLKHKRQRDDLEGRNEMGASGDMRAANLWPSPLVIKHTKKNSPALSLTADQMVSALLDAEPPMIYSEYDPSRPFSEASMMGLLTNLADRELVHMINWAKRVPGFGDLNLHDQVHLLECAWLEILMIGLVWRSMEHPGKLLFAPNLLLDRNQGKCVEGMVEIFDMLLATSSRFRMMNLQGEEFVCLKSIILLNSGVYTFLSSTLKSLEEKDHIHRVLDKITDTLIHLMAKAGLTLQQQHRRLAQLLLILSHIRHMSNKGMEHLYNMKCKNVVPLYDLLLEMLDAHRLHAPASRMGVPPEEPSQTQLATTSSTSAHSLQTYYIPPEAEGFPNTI

With `C[C@H](c1ccc(O)cc1)[C@@H](C)c1ccc(O)cc1` the Effect [1] was 42.2, the Effect [2] was 11.8 and the Effect [3] was 22.6. It also gave an Effect [4] of 28, an Effect [5] of 14.8 and an Effect [6] of 17.7. It also gave an Effect [7] of 34.8, an Effect [8] of 45.1 and an Effect [9] of 36. For the same compound, the Effect [10] was 56.5, the Effect [11] was 33.6 and the Uterus effect [12] was 77.6. It also gave an inhibition [13] of 14.1%, an inhibition [14] of 23.8% and a TC (Mus musculus [15]) of 23.1%. The Uterus effect [16] was 79.9 and the TC (Mus musculus [17]) was 68.5%.
`C[C@]12CC[C@@H]3c4ccc(O)cc4CC[C@H]3[C@@H]1CCC2=O` was tested, and the Effect [18] was 39.5, the Effect [19] was 39.3 and the Effect [20] was 39.5. It also gave an Effect [21] of 39.5, an Effect [22] of 41.8 and an Effect [23] of 39.8. It also gave an Effect [24] of 46.4, an Effect [25] of 46.6 and an Effect [26] of 47.3. It also gave an Effect [27] of 49, an Effect [28] of 46.8 and an Effect [29] of 45.6. For the same compound, the Effect [30] was 46.8.
`Oc1cccc(/C(=C(/c2cccc(O)c2)C(F)(F)F)C(F)(F)F)c1` showed an Effect [2] of 11.1, an Effect [3] of 25.3 and an Effect [4] of 29. The Effect [31] was 45.5, the Effect [5] was 14.8 and the Effect [6] was 15.7. The Effect [7] was 51.8, the Effect [8] was 47.8 and the Effect [9] was 47.4. For the same compound, the Effect [10] was 52.6, the Effect [11] was 43 and the Effect [32] was 82.1. It also gave an Effect [33] of 74.8, a TC (Mus musculus [34]) of 11.5% and a TC (Mus musculus [35]) of 25.7%.

From ChEMBL document CHEMBL1123408, “Influence of alkyl-chain fluorination on the action of mammary tumor inhibiting 2,3-bis(hydroxyphenyl)butanes and 2,3-bis(hydroxyphenyl)but-2-enes” (1986)
